# From PubChem
# Xi reactivation: reactivates the inactive X chromosome in mouse fibroblasts. XiGFP mouse fibroblasts, % GFP-positive cells imaging, 3 d; cells co-treated with 5-aza-dC sensitizer; scaled so ellipticine positive control = 100%. activation, % at 7.58 µM. 360,000 tested, 0.055% active. AID 743238;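 active = mean normalized replicate activation at least 10% and every replicate at or above 10%; inconclusive = only one of the two criteria met; inactive = mean below 10% and not all replicates reach 10%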;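 also: 0% = median of on-plate neutral control wells and 100% = ellipticine 6 µM median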
#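 System: SV40-immortalized XiGFP fibroblast cells, line 68-5-11 / Incubation: 3-day compound exposure, then 15 min fixation at room temperature / Compound: single concentration per compound, delivered by pin transfer / Buffer or medium: DMEM plus 5-aza-dC sensitizer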
# Myeloid diff MLP: myeloid differentiation induction. calls only at 10 µM. 360,000 tested, 1% active. ER-HoxA9 myeloid progenitors, lysozyme-GFP differentiation, flow cytometry. AID 624256;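 active = normalized GFP-positive differentiation at or above the plate's own cutoff, the solvent-only control mean plus 3 SD; inconclusive = no clear call, values can overlap the other calls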;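 also: cells exposed to compound for four days before flow analysis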
# ABCB6 inh 2: blocks the human ABCB6 transporter; Q9NP58; K562-ABCB6 porphyrin accumulation, flow cytometry, 1 h; active compounds read low; fluorescence ratio to DMSO, % at 10 µM; 360,000 tested, 0.19% active;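 active = fluorescence ratio to DMSO below 75%, the collection mean minus 3 SD; inconclusive = too few cells collected in the well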;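 also: signal is porphyrin accumulated inside mitochondria; 100% equals median channel fluorescence of DMSO control wells; lower ratio means ABCB6 inhibition with less porphyrin fluorescence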
# Target sequence (Q9NP58 whole entry, looked up): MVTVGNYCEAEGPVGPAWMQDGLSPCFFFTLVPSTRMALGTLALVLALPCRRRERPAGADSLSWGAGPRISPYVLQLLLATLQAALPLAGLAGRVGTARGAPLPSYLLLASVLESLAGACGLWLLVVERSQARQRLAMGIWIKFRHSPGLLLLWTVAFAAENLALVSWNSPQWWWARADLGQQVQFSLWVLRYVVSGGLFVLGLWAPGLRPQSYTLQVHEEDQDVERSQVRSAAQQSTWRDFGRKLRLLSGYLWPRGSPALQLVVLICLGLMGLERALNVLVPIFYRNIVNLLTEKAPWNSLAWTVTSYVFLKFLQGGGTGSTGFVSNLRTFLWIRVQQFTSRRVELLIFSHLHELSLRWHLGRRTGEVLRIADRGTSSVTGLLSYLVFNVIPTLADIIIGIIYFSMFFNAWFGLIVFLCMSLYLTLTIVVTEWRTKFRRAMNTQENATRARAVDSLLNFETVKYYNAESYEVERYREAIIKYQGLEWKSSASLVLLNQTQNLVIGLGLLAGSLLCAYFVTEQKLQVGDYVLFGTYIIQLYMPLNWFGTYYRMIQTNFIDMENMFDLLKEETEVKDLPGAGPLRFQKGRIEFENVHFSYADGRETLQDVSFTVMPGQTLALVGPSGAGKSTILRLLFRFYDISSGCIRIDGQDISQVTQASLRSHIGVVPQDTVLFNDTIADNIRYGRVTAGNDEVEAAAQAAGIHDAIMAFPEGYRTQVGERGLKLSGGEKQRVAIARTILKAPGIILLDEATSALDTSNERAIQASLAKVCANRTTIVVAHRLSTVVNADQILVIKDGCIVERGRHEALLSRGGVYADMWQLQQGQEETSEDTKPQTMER
# Myeloid diff CP1: compounds promoting myeloid differentiation. shares compounds with Myeloid diff MLP. ER-HoxA9 myeloid progenitors, GFP/Mac1 double-positive flow. calls only. 2,300 tested, 2% active. AID 651706;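 active = share of green or green-and-red cells above 9 and 9% in run 1 or 4 and 3% in run 2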
# GFP autofluor: compound fluorescence in myeloid differentiation counter-screen; shares compounds with Myeloid diff MLP; ER-HoxA9 myeloid progenitors, no estrogen, GFP autofluorescence flow cytometry; vehicle wells 0%, positive control 100%; fluorescence response, % (no concentration beside the values); 2,300 tested, 7.4% active; AID 651707;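 active = over 5% cells positive for green fluorescent reporter, or over 2% positive for both it and APC stain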;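 also: range taken on the double positive population between DMSO and positive control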
# * hit, by the source's call; i = inactive; ? = inconclusive; . = no result given; + = active, no number. Shown is part of a subset that was picked to be rich in hits.
SMILES,Xi reactivation,Myeloid diff MLP,ABCB6 inh 2,Myeloid diff CP1,GFP autofluor
CCN(C(=O)CN1CCCc2cc(C)ccc21)c1c(N)n(Cc2ccccc2)c(=O)[nH]c1=O,0,i,108,i,1
OC[C@@H]1CN(Cc2ccccc2)C[C@H](n2cnc3c(NCc4ccco4)ncnc32)O1,0,+,103,i,0
O=C(C[C@@H]1CC[C@H]2[C@@H](COC[C@H](O)CN2Cc2nccs2)O1)NCc1ccc(-c2ccccc2)cc1,0,.,.,.,.
CC1(C(=O)NCc2ccc(F)c(F)c2)Cc2c(-c3cccc(C(N)=O)c3)ccnc2O1 (stereo not given),0,i,99,.,.
CCCn1c(/C=N/Nc2nc3ccccc3[nH]2)nc2ccccc21,0,?,91,.,.
Cc1cc(/C=C2\SC(=S)NC2=O)c(C)[nH]1,0,i,98,i,7.3*
CCCCc1ccc(S(=O)(=O)NNC(=S)NCc2ccco2)cc1,0,i,97,.,.
CNC(=O)C[C@@H]1CC[C@H]2[C@@H](COC[C@H](O)CN2C(=O)c2ccc3c(c2)OCO3)O1,0,.,.,.,.
CCCC#Cc1ccc2c(c1)O[C@H](CN(C)Cc1ccccc1)[C@H](C)CN([C@H](C)CO)S2(=O)=O,1,.,.,.,.
CC(C)CC(c1nnnn1C1CCCC1)N1CCN(C(=O)c2ccco2)CC1 (stereo not given),.,+,91,i,0
O=C(Nc1nccs1)[C@H]1[C@H](CO)[C@H]2Cn3c(ccc(-c4cccnc4)c3=O)[C@H]2N1CC1CC1,0,.,.,.,.
Cc1cccc(NC(=O)c2ccc(NS(=O)(=O)c3cccc4cccnc34)cc2)c1,0,i,98,i,0
C[C@H]1CN([C@@H](C)CO)C(=O)c2cc(NC(=O)CCCN(C)C)ccc2O[C@@H]1CN(C)Cc1ccncc1,1,.,.,.,.
CCOC(=O)c1sc(Nc2ccc(Br)cc2)nc1C,?,i,96,.,.
Cc1noc(C)c1S(=O)(=O)Nc1ccc2c(c1)CC(=O)N([C@H](C)CO)C[C@@H](C)[C@@H](CN(C)S(=O)(=O)c1ccc(Cl)cc1)O2,-1,.,.,.,.
Cn1c(-c2ccccc2)c[n+]2c1-c1ccccc1C2,0,i,100,+,0
CCC(=O)N1[C@@H]2c3ccc(C4=CCCC4)c(=O)n3C[C@@H]2[C@@H](CO)[C@@H]1C(=O)NCc1ccc(F)cc1,0,.,.,.,.
CCn1cc(C(=O)NN)c(=O)c2cc(F)c(NC3CCCCC3)cc21,0,i,105,i,1
CO[C@@H]1CN(C)C(=O)c2ccc(NC(=O)C3CCCCC3)cc2OC[C@@H](C)N(Cc2cccnc2)C[C@H]1C,0,.,.,.,.
O=C(Cc1ccc([N+](=O)[O-])cc1)N1CCN(c2ccc([N+](=O)[O-])cc2)CC1,0,i,97,.,.
CC(C)NC(=O)N(C)C[C@H]1OCCCC[C@H](C)Oc2ccc(NC(=O)CCCN(C)C)cc2C(=O)N([C@H](C)CO)C[C@@H]1C,0,.,.,.,.
CCOc1ccc(N2C(=O)CS/C2=N/NC(=O)COc2ccc3ccccc3c2)cc1,.,i,97,i,1
CCC(c1nnnn1C(C)(C)C)N1CCN(C/C=C/c2ccccc2)CC1 (stereo not given),0,i,103,.,.
COCCCNCCOc1ccccc1-c1ccccc1,0,i,96,.,.
CN1CCN(c2ccc(S(=O)(=O)N3CCCCC3)cc2NC(=O)/C=C/c2ccc(OC(F)F)cc2)CC1,0,i,95,.,.
SMILES,Xi reactivation,Myeloid diff MLP,ABCB6 inh 2,Myeloid diff CP1,GFP autofluor
c1ccc(C2=Nn3c(nnc3-c3ccncc3)SC2)cc1,.,i,100,.,.
Cc1ccnn1CC(=O)N/N=C/c1cccs1,0,i,103,.,.
CO[C@H]1CN(C)C(=O)c2cc(NC(=O)CC(F)(F)F)ccc2OC[C@H](C)N(C(=O)c2ccccc2F)C[C@@H]1C,0,.,.,.,.
COc1ccc(C(=O)NC(=S)Nc2ccc(S(=O)(=O)Nc3cc(OC)nc(OC)n3)cc2)cc1,0,+,97,i,0
O=C(C[C@H]1CC[C@H](NC(=O)c2cccc(F)c2)[C@H](CO)O1)NCc1ccc(Oc2ccccc2)cc1,0,.,.,.,.
COc1ccccc1N1C(=O)c2cccc3c(Cl)ccc(c23)C1=O,0,i,98,i,0
Cc1ccc(S(=O)(=O)N(C)C[C@H]2Oc3ccc(NS(=O)(=O)c4ccc(F)cc4)cc3CC(=O)N([C@H](C)CO)C[C@H]2C)cc1,-1,.,.,.,.
Cc1ccccc1NC(=O)COC(=O)c1ccc(S(=O)(=O)N2CCCCCC2)cc1,0,i,102,.,.
Cc1cc(N2CCCC2)ccc1/C=C1\NC(=S)N(C)C1=O,1,i,250,i,51*
O=C(Nc1ccccn1)c1cccs1,.,i,89,.,.
COc1ccc(-c2nc(N)ncc2Oc2ccccc2Br)c(O)c1,.,+,99,i,0
Cc1nn(-c2ccccc2)c(N2CCCC2)c1/C=N/NC(=S)Nc1ccccc1F,0,+,98,+,1
CCC(=O)NC(=S)Nc1ccc(NC(=O)c2ccccc2[N+](=O)[O-])cc1,0,i,99,i,1
CN1C(=O)c2cc(NC(=O)C3CCCCC3)ccc2OC[C@@H]2O[C@@H](CC(=O)NC3CCCC3)CC[C@@H]21,0,.,.,.,.
C[C@@H]1CN([C@@H](C)CO)C(=O)c2cc(NS(=O)(=O)c3ccc(F)cc3)ccc2O[C@@H]1CN(C)C(=O)Nc1cccc2ccccc12,0,.,.,.,.
CCC(=O)N1C[C@@H](C)[C@H](OC)CN(C)C(=O)c2cc(NC(=O)Nc3cccc(F)c3)ccc2OC[C@H]1C,0,.,.,.,.
O=[N+]([O-])c1cccc(-c2ccc(C(=S)N3CCOCC3)o2)c1,0,i,98,.,.
COc1ccccc1CC1(C)NC(=O)N(CC(=O)N2CCc3ccccc3C2)C1=O (stereo not given),.,i,99,i,0
Cc1ccccc1N(CC(=O)NCCSCc1ccco1)S(C)(=O)=O,.,+,100,i,1
C[C@@H]1CN([C@H](C)CO)C(=O)c2cc(C#Cc3ccccc3F)cnc2O[C@H]1CN(C)C(=O)C1CCOCC1,0,.,.,.,.
CCn1ccnc1CNC(=O)CC1C(=O)NCCN1CC(c1ccccc1)c1ccccc1 (stereo not given),0,i,100,.,.
COc1ccccc1CNc1nc(NC(C)C)nc2ccsc12,0,i,85,.,.
Cc1cc(N2C(=O)CC(Cc3ccc(Cl)cc3)C2=O)no1 (stereo not given),.,i,102,.,.
O=C(NCn1cnccc1=O)c1ccccc1,.,i,105,.,.
COc1cc(CC(=O)OCC(=O)NCc2ccco2)cc(OC)c1OC,1,+,117,i,0
Cc1cccc(N(C(=O)CNC(=O)c2cccs2)C(C(=O)NC2CCCC2)c2cccnc2)c1 (stereo not given),.,i,100,i,0
